Source: ChEMBL document CHEMBL1138064, “Discovery of N-[(3R)-1-azabicyclo[2.2.2]oct-3-yl]furo[2,3-c]pyridine-5-carboxamide, an agonist of the alpha7 nicotinic acetylcholine receptor, for the potential treatment of cognitive deficits in schizophrenia: synthesis and structure--activity relationship” (J Med Chem, 2006)

Assays:
[1] = Activity at alpha7-5HT3 chimera expressed in SHEP1 cells by FLIPR assay; assay type: functional, cell-based; settings: Homo sapiens, SH-EP1
Method in brief: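 Cell-based FLIPR functional assay in SH-EP1 cells expressing the α7-5HT3 chimera. Values are the average of at least five experiments for most compounds.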

[2] = Metabolic stability in Sprague-Dawley rat liver microsomes after 1 hr; assay type: ADME, Microsome; settings: read-out: Stability
Method in brief: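 Rat liver microsomes incubated with compound, in vitro metabolism; read-out is percent of parent remaining at 1 h.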

[3] = target: Neuronal acetylcholine receptor subunit alpha-7 (Rattus norvegicus, UniProt Q05941); test: Displacement of [3H]MLA from alpha-7 nAChR in Sprague-Dawley rat brain homogenates; assay type: tissue-based
Method in brief: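 Rat brain homogenate binding assay with [3H]MLA as radioligand. Values are the average of two or more experiments.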

[4] = target: Neuronal acetylcholine receptor; alpha3/beta4 (Homo sapiens, UniProt P30926+P32297); test: Inhibition of alpha-3-beta-4 nAChR expressed in SHSY5Y cells by FLIPR assay; assay type: functional, cell-based, SH-SY5Y
Method in brief: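 FLIPR cell-based functional assay in SH-SY5Y cells, which carry α3β4-containing ganglion-type nAChRs; tested for agonist and antagonist activity; IC50 in µM.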

[5] = target: Serotonin 3 (5-HT3) receptor; test: Activity at 5HT3 receptor expressed in SHEP1 cells by FLIPR assay; assay type: functional, cell-based, Homo sapiens
Method in brief: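 Cell-based FLIPR functional assay in SH-EP1 cells expressing 5-HT3.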

hERG [6] = target: T1, hERG (Homo sapiens, UniProt Q12809); test: Inhibition of hERG expressed in HEK293 cells at 20 uM by patch clamp assay; assay type: toxicity, cell-based; settings: HEK293 cells that express hERG
Method in brief: (§1)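 hERG current (IKr) in HEK cells recorded by patch clamp; compound applied at 2 and 20 µM; % block of current reported at each concentration.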

hERG [7] = target: T1, hERG; test: Inhibition of hERG expressed in HEK293 cells at 2 uM by patch clamp assay; assay type: toxicity, cell-based; settings: HEK293 cells that express hERG; method in brief: as §1
[8] = target: Acetylcholine receptor; alpha1/beta1/delta/gamma (Homo sapiens, UniProt P02708+P07510+P11230+Q07001); test: Inhibition of alpha-1-beta-1-gamma-delta nAChR expressed in TE671cells by FLIPR assay; assay type: functional, cell-based, TE-671
Method in brief: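 Functional FLIPR read-out in TE671 cells expressing native muscle-type α1β1γδ nAChR, cell-based; tested for agonist and antagonist activity; IC50 in µM.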

[9] = target: Serotonin 3 (5-HT3) receptor; test: Binding affinity to 5HT3 receptor; assay type: protein-complex assay, Homo sapiens
[10] = target: Neuronal acetylcholine receptor; alpha4/beta2 (Rattus norvegicus) (UniProt P09483+P12390); test: Inhibition of [3H]cytisine binding to alpha4beta2 nAChR in rat brain homogenate at 1 uM; assay type: tissue-based
Method in brief: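 Radioligand displacement in rat brain homogenate with [³H]cytisine as the α4β2 ligand; test compound at 1 µM; value reported as % block of binding.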

[11] = Half life in Sprague-Dawley rat liver microsome; assay type: ADME; settings: liver microsomes
[12] = Oral bioavailability in rat constant infusion model; assay type: ADME, organism-based; settings: in vivo
Method in brief: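 Rat clearance and oral bioavailability derived from a constant infusion model.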

[13] = Clearance in rat constant infusion model; assay type: ADME, organism-based; settings: in vivo, iv
Method in brief: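 Clearance determined in a rat constant infusion model.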

Cytochrome P450 2D6 = Cytochrome P450 2D6 (Homo sapiens, UniProt P10635); test: Inhibition of CYP2D6; assay type: ADME
[14] = Half life in human liver microsome; assay type: ADME; settings: liver microsomes

Chain of Acetylcholine receptor; alpha1/beta1/delta/gamma (P02708 whole entry): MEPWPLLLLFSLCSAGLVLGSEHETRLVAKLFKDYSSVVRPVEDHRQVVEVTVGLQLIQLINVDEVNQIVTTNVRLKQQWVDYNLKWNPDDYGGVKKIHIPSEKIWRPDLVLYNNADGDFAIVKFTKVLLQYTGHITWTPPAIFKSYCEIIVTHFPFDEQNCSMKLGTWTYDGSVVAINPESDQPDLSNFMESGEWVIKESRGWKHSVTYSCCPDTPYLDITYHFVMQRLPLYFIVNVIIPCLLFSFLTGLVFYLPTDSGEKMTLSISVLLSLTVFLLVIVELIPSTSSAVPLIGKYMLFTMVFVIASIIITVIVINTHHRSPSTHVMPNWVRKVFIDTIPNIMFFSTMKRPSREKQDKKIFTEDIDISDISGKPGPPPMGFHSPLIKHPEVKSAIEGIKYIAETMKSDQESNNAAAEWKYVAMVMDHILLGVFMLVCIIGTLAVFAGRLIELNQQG
Chain of Acetylcholine receptor; alpha1/beta1/delta/gamma (P07510 whole entry): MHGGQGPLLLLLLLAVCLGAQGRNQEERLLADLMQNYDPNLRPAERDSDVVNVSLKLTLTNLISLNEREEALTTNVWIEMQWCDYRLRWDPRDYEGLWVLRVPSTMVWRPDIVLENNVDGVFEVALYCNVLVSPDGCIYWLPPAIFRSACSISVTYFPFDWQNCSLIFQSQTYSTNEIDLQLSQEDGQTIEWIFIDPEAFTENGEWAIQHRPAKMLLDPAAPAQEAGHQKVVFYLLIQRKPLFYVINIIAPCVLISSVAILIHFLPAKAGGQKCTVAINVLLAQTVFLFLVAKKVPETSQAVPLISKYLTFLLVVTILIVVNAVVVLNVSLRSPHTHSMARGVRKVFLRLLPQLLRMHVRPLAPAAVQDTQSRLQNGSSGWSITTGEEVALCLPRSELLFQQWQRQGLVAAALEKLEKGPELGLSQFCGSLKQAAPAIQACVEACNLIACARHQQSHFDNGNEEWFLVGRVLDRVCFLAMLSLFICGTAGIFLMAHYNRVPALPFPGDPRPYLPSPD
Chain of Acetylcholine receptor; alpha1/beta1/delta/gamma (P11230 whole entry): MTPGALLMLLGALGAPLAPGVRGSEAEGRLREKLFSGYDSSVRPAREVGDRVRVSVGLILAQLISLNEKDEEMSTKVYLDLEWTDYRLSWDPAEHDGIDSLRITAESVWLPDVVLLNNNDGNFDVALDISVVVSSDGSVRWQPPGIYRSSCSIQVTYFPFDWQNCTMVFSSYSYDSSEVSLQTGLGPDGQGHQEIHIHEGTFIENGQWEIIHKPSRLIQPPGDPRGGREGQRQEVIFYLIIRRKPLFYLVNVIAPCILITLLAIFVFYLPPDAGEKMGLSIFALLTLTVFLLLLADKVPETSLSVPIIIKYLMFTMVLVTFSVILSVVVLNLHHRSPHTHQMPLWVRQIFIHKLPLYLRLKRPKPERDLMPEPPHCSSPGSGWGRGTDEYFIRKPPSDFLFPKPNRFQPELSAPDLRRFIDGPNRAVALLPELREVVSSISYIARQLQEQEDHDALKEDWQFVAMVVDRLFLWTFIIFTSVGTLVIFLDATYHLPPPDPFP
Chain of Acetylcholine receptor; alpha1/beta1/delta/gamma (Q07001 whole entry): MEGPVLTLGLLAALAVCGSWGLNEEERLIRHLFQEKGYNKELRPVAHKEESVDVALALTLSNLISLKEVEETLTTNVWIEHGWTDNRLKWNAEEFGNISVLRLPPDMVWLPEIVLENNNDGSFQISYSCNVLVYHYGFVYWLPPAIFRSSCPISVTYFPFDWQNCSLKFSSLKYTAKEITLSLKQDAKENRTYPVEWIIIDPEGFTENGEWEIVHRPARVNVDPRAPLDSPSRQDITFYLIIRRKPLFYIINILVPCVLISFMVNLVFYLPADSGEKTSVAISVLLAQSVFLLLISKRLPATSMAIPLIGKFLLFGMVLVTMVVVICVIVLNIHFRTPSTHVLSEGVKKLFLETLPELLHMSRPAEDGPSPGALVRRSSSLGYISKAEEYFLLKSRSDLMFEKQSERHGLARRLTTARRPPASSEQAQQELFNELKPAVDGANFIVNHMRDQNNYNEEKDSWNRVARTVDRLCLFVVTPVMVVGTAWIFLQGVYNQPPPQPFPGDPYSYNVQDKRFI
T1 sequence (Q12809 whole entry): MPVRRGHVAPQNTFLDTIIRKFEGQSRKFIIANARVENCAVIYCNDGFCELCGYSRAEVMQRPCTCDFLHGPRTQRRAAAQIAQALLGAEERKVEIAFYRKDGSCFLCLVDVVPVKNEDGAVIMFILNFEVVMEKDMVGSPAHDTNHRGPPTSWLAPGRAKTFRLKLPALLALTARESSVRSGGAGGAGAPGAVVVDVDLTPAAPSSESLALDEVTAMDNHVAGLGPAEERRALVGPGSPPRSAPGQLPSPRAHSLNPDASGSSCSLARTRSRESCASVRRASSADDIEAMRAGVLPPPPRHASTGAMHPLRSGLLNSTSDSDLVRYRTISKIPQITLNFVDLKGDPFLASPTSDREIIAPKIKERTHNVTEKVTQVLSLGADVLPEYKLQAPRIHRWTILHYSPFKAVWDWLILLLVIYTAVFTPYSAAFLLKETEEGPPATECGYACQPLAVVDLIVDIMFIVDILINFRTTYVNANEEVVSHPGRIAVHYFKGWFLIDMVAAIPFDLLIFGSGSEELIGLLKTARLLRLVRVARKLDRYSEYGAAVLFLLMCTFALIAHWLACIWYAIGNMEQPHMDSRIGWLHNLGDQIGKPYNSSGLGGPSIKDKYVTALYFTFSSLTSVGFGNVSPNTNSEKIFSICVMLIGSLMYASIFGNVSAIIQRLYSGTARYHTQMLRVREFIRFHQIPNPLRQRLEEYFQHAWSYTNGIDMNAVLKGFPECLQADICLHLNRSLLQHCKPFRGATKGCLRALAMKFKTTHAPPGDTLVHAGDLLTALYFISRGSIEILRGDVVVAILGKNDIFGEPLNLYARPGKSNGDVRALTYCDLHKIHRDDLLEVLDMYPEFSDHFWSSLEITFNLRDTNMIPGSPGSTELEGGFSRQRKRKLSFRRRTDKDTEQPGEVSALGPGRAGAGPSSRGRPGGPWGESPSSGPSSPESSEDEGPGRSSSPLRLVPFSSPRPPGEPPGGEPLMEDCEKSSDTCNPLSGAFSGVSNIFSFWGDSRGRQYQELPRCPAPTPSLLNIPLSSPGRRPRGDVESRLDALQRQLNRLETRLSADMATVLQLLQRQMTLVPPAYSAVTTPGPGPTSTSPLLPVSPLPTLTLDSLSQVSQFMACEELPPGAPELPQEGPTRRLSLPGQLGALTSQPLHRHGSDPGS
Chain of Neuronal acetylcholine receptor; alpha3/beta4 (P30926 whole entry): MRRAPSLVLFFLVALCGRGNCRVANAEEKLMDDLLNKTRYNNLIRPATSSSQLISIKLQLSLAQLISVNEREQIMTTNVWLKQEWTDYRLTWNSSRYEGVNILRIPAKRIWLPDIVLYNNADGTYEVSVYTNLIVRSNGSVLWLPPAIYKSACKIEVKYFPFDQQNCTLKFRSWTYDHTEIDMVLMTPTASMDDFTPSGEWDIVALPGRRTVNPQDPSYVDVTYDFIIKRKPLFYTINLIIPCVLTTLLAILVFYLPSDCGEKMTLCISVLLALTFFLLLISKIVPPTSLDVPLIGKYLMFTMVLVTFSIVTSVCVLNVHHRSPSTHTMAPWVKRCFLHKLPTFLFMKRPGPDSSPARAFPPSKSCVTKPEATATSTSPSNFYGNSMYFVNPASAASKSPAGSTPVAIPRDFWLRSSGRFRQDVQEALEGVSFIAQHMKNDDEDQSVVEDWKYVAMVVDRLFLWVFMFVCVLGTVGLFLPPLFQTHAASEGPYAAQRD
Chain of Neuronal acetylcholine receptor; alpha3/beta4 (P32297 whole entry): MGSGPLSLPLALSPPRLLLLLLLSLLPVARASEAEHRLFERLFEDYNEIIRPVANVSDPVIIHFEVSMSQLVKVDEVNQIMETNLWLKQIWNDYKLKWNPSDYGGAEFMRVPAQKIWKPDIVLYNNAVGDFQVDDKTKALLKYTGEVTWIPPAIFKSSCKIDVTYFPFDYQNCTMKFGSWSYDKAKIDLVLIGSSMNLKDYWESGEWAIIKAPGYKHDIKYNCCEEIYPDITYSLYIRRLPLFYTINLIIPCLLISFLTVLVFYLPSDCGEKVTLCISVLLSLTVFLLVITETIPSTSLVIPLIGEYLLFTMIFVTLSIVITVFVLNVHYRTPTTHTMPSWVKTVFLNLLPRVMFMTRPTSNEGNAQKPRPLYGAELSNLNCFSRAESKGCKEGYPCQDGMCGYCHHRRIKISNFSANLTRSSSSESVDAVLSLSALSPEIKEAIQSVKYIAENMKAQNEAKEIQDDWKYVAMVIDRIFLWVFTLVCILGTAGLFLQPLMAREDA
Chain of Neuronal acetylcholine receptor subunit alpha-7 (Q05941 whole entry): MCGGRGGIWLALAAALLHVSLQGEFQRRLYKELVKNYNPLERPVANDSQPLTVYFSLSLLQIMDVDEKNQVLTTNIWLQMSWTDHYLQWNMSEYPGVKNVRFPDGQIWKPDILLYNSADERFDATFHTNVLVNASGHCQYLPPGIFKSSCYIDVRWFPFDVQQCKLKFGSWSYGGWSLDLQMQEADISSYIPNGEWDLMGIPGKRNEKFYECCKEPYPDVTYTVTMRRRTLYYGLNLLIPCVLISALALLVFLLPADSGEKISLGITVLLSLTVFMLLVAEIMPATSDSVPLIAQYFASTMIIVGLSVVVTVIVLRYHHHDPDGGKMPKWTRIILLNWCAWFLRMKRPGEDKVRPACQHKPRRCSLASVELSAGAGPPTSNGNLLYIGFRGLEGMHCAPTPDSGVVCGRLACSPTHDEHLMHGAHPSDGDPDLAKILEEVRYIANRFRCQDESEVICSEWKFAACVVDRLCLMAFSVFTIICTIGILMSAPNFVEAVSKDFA

Structure (SMILES): O=C(N[C@H]1CN2CCC1CC2)c1ccc2sccc2c1
- EC50 [1]: 55 nM
- remaining at 1 h [2]: 6%
- Ki [3]: 6.9 nM

Structure (SMILES): O=C(N[C@H]1CN2CCC1CC2)c1cc2ccsc2cn1
- EC50 [1]: 100 nM
- remaining at 1 h [2]: 7%
- Ki [3]: 6.3 nM

Structure (SMILES): O=C(N[C@H]1CN2CCC1CC2)c1ccc2c(c1)CCN2
- EC50 [1]: 600 nM
- Ki [3]: 83 nM

Structure (SMILES): O=C(N[C@H]1CN2CCC1CC2)c1ccc2cc[nH]c2c1
- EC50 [1]: 100 nM
- remaining at 1 h [2]: 14%

Structure (SMILES): O=C(N[C@H]1CN2CCC1CC2)c1cc2occc2cn1
- EC50 [1]: 374 nM
- remaining at 1 h [2]: 40%
- Ki [3]: 50 nM

Structure (SMILES): O=C(N[C@H]1CN2CCC1CC2)c1ccc2ccoc2n1
- EC50 [1]: > 10000 nM

Structure (SMILES): O=C(N[C@H]1CN2CCC1CC2)c1cc2sccc2cn1
- EC50 [1]: 81 nM
- remaining at 1 h [2]: 7%

Structure (SMILES): O=C(N[C@H]1CN2CCC1CC2)c1cnc2occc2c1
- EC50 [1]: > 10000 nM

Structure (SMILES): O=C(N[C@H]1CN2CCC1CC2)c1cc2cc[nH]c2cn1
- EC50 [1]: 1170 nM
- remaining at 1 h [2]: 29%

Structure (SMILES): O=C(N[C@H]1CN2CCC1CC2)c1ccc2[nH]ccc2c1
- EC50 [1]: 550 nM

Structure (SMILES): O=C(N[C@H]1CN2CCC1CC2)c1ccc2ccsc2c1
- IC50 [4]: 38000 nM
- Ki [5]: 188 nM
- EC50 [1]: 48 nM
- remaining at 1 h [2]: 29%
- Ki [3]: 2.1 nM
- inhibition at 20 µM (hERG [6]): 65%
- inhibition at 2 µM (hERG [7]): 13%
- IC50 [8]: > 100000 nM
- Ki [9]: 174 nM

Structure (SMILES): O=C(N[C@H]1CN2CCC1CC2)c1ccc2occc2c1
- IC50 [4]: > 100000 nM
- inhibition [10]: 5%
- half-life [11]: > 2 h
- Ki [5]: 580 nM
- EC50 [1]: 47 nM
- remaining at 1 h [2]: 77%
- bioavailability [12]: 88%
- Ki [3]: 1.6 nM
- inhibition at 20 µM (hERG [6]): 33%
- inhibition at 2 µM (hERG [7]): 2%
- clearance [13]: 39 mL/min/kg
- IC50 [8]: > 100000 nM
- IC50 (Cytochrome P450 2D6): 3600 nM
- Ki [9]: 663 nM
- half-life [14]: > 2 h

Structure (SMILES): O=C(N[C@H]1CN2CCC1CC2)c1ccc2c(c1)CCO2
- EC50 [1]: 77 nM
- Ki [3]: 15 nM

Structure (SMILES): O=C(N[C@H]1CN2CCC1CC2)c1ccc2ccoc2c1
- IC50 [4]: 81000 nM
- Ki [5]: 962 nM
- EC50 [1]: 86 nM
- remaining at 1 h [2]: 69%
- bioavailability [12]: 76%
- Ki [3]: 12.5 nM
- inhibition at 20 µM (hERG [6]): 29%
- inhibition at 2 µM (hERG [7]): 2%
- clearance [13]: 58 mL/min/kg
- IC50 [8]: > 100000 nM
- IC50 (Cytochrome P450 2D6): > 10000 nM
- Ki [9]: 310 nM
- half-life [14]: > 2 h

Structure (SMILES): O=C(N[C@H]1CN2CCC1CC2)c1ccc(Cl)cc1 [PNU-282987]
- IC50 [4]: > 60000 nM
- inhibition [10]: 14%
- half-life [11]: > 2 h
- Ki [5]: 4540 nM
- EC50 [1]: 128 nM
- remaining at 1 h [2]: 96%
- bioavailability [12]: 74%
- Ki [3]: 24 nM
- inhibition at 20 µM (hERG [6]): 57%
- inhibition at 2 µM (hERG [7]): 11%
- clearance [13]: 30 mL/min/kg
- IC50 [8]: > 60000 nM
- IC50 (Cytochrome P450 2D6): > 3000 nM
- Ki [9]: 1660 nM
- half-life [14]: > 2 h
